Active and inactive are the calls of the source. The rule behind the calls is not given here. Non-standard residues stand in square brackets, D forms with d. Residues, ends and D or L forms follow the SMILES beside them. NMeR = CN[C@@H](CCCNC(=N)N)C(=O)O; NMeF = CN[C@@H](Cc1ccccc1)C(=O)O; NMeI = CC[C@H](C)[C@H](NC)C(=O)O; NMeE = CN[C@@H](CCC(=O)O)C(=O)O; NMeD = CN[C@@H](CC(=O)O)C(=O)O; NMeL = CN[C@@H](CC(C)C)C(=O)O; NMeM = CN[C@@H](CCSC)C(=O)O
What was measured:
[1] = test system: Streptococcus pneumoniae D39; assay: Agonist activity at ComD1 receptor in Streptococcus pneumoniae D39 harboring pcomX/lacZ reporter gene at 10 uM incubated for 30 mins by ONPG based beta-galactosidase assay relative to native CSP1
Method in brief: (§1)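 Single-dose screen of synthetic peptide at 10 μM in wild-type reporter strains (D39 for ComD1, TIGR4 for ComD2) producing their own CSP and carrying lacZ under the comX promoter. β-gal activity in Miller units normalized to native CSP (CSP1 or CSP2, 100%); DMSO 0%. Triplicates over three separate trials.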

[2] = test system: Streptococcus pneumoniae TIGR4; assay: Agonist activity at ComD2 receptor in Streptococcus pneumoniae TIGR4 harboring pcomX/lacZ reporter gene at 10 uM incubated for 30 mins by ONPG based beta-galactosidase assay relative to native CSP2; method in brief: as §1
[3] = test system: Streptococcus pneumoniae D39; assay: Antagonist activity at ComD1 receptor in Streptococcus pneumoniae D39 harboring pcomX/lacZ reporter gene assessed as inhibiton of CSP1-stimulated maximum signal at 10 uM preincubated for 30 mins followed by 50 nM CSP1 addition by ONPG based beta-galactosidase assay relative to native CSP1
Method in brief: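 Inhibition screen: peptides at 10 μM against CSP1 50 nM (D39, ComD1) or CSP2 250 nM (TIGR4, ComD2), in comX-lacZ reporter strains. β-gal Miller units normalized to CSP alone (100%) and DMSO (0%). Triplicates over three separate trials.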

[4] = Agonist activity at ComD2 receptor in Streptococcus pneumoniae TIGR4 harboring pcomX/lacZ reporter gene incubated for 30 mins by ONPG based beta-galactosidase assay
Method in brief: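 Dose-response in wild-type lacZ reporter strains (comX promoter; D39 for ComD1, TIGR4 for ComD2) producing native CSP. Peptides tested over a range of concentrations. β-gal read-out (Miller units) normalized to native CSP. EC50 reported with 95% confidence interval.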

[5] = Solubility of the compound in ammonium carbonate solution at pH 8; format: physicochemical; details: buffer

Compound	Activity [1]	Activity [2]	inhibition [3]	EC50 [4] [nM]	solubility [5]
CC[C@H](C)[C@H](NC(=O)[C@H](CCCNC(=N)N)NC(=O)[C@H](CCSC)NC(=O)[C@@H](N)CCC(=O)O)C(=O)N[C@@H](CO)C(=O)N[C@@H](CCCNC(=N)N)C(=O)N[C@H](C(=O)N[C@H](C(=O)N[C@@H](CC(C)C)C(=O)N[C@@H](CC(=O)O)C(=O)N[C@@H](Cc1ccccc1)C(=O)N[C@@H](CC(C)C)C(=O)N(C)[C@@H](Cc1ccccc1)C(=O)O)[C@@H](C)CC)[C@@H](C)CC (H-EMRISRIILDFL[NMeF]-OH)	inactive	> 75%	inactive	27	Insoluble
CC[C@H](C)[C@H](NC(=O)[C@H](CCCNC(=N)N)NC(=O)[C@H](CCSC)NC(=O)[C@@H](N)CCC(=O)O)C(=O)N[C@@H](CO)C(=O)N[C@@H](CCCNC(=N)N)C(=O)N[C@H](C(=O)N[C@H](C(=O)N[C@@H](CC(C)C)C(=O)N[C@@H](CC(=O)O)C(=O)N[C@@H](Cc1ccccc1)C(=O)N(C)[C@@H](CC(C)C)C(=O)N[C@@H](Cc1ccccc1)C(=O)O)[C@@H](C)CC)[C@@H](C)CC (H-EMRISRIILDF[NMeL]F-OH)	inactive	inactive	inactive		Insoluble
CC[C@H](C)[C@H](NC(=O)[C@H](CCCNC(=N)N)NC(=O)[C@H](CCSC)NC(=O)[C@@H](N)CCC(=O)O)C(=O)N[C@@H](CO)C(=O)N[C@@H](CCCNC(=N)N)C(=O)N[C@H](C(=O)N[C@H](C(=O)N[C@@H](CC(C)C)C(=O)N[C@@H](CC(=O)O)C(=O)N(C)[C@@H](Cc1ccccc1)C(=O)N[C@@H](CC(C)C)C(=O)N[C@@H](Cc1ccccc1)C(=O)O)[C@@H](C)CC)[C@@H](C)CC (H-EMRISRIILD[NMeF]LF-OH)	inactive	inactive	inactive		Insoluble
CC[C@H](C)[C@H](NC(=O)[C@H](CCCNC(=N)N)NC(=O)[C@H](CCSC)NC(=O)[C@@H](N)CCC(=O)O)C(=O)N[C@@H](CO)C(=O)N[C@@H](CCCNC(=N)N)C(=O)N[C@H](C(=O)N[C@H](C(=O)N[C@@H](CC(C)C)C(=O)N(C)[C@@H](CC(=O)O)C(=O)N[C@@H](Cc1ccccc1)C(=O)N[C@@H](CC(C)C)C(=O)N[C@@H](Cc1ccccc1)C(=O)O)[C@@H](C)CC)[C@@H](C)CC (H-EMRISRIIL[NMeD]FLF-OH)	inactive	> 75%	inactive	340	Insoluble
CC[C@H](C)[C@H](NC(=O)[C@H](CCCNC(=N)N)NC(=O)[C@H](CCSC)NC(=O)[C@@H](N)CCC(=O)O)C(=O)N[C@@H](CO)C(=O)N[C@@H](CCCNC(=N)N)C(=O)N[C@H](C(=O)N[C@H](C(=O)N(C)[C@@H](CC(C)C)C(=O)N[C@@H](CC(=O)O)C(=O)N[C@@H](Cc1ccccc1)C(=O)N[C@@H](CC(C)C)C(=O)N[C@@H](Cc1ccccc1)C(=O)O)[C@@H](C)CC)[C@@H](C)CC (H-EMRISRII[NMeL]DFLF-OH)	inactive	inactive	inactive		Insoluble
CC[C@H](C)[C@H](NC(=O)[C@H](CCCNC(=N)N)NC(=O)[C@H](CCSC)NC(=O)[C@@H](N)CCC(=O)O)C(=O)N[C@@H](CO)C(=O)N[C@@H](CCCNC(=N)N)C(=O)N[C@H](C(=O)N(C)[C@H](C(=O)N[C@@H](CC(C)C)C(=O)N[C@@H](CC(=O)O)C(=O)N[C@@H](Cc1ccccc1)C(=O)N[C@@H](CC(C)C)C(=O)N[C@@H](Cc1ccccc1)C(=O)O)[C@@H](C)CC)[C@@H](C)CC (H-EMRISRI[NMeI]LDFLF-OH)	inactive	inactive	inactive		Insoluble
CC[C@H](C)[C@H](NC(=O)[C@H](CCCNC(=N)N)NC(=O)[C@H](CCSC)NC(=O)[C@@H](N)CCC(=O)O)C(=O)N[C@@H](CO)C(=O)N[C@@H](CCCNC(=N)N)C(=O)N(C)[C@H](C(=O)N[C@H](C(=O)N[C@@H](CC(C)C)C(=O)N[C@@H](CC(=O)O)C(=O)N[C@@H](Cc1ccccc1)C(=O)N[C@@H](CC(C)C)C(=O)N[C@@H](Cc1ccccc1)C(=O)O)[C@@H](C)CC)[C@@H](C)CC (H-EMRISR[NMeI]ILDFLF-OH)	inactive	> 75%	inactive	> 1000	Insoluble
CC[C@H](C)[C@H](NC(=O)[C@H](CCCNC(=N)N)NC(=O)[C@H](CCSC)NC(=O)[C@@H](N)CCC(=O)O)C(=O)N[C@@H](CO)C(=O)N(C)[C@@H](CCCNC(=N)N)C(=O)N[C@H](C(=O)N[C@H](C(=O)N[C@@H](CC(C)C)C(=O)N[C@@H](CC(=O)O)C(=O)N[C@@H](Cc1ccccc1)C(=O)N[C@@H](CC(C)C)C(=O)N[C@@H](Cc1ccccc1)C(=O)O)[C@@H](C)CC)[C@@H](C)CC (H-EMRIS[NMeR]IILDFLF-OH)	inactive	> 75%	inactive	560	Insoluble
CC[C@H](C)[C@@H](C(=O)N[C@@H](CC(C)C)C(=O)N[C@@H](CCC(N)=O)C(=O)N[C@@H](CCCNC(=N)N)C(=O)O)N(C)C(=O)[C@H](Cc1ccccc1)NC(=O)[C@H](CC(=O)O)NC(=O)[C@H](CCCNC(=N)N)NC(=O)[C@H](Cc1ccccc1)NC(=O)[C@H](Cc1ccccc1)NC(=O)[C@H](CCCCN)NC(=O)[C@H](CO)NC(=O)[C@H](CC(C)C)NC(=O)[C@H](CCCNC(=N)N)NC(=O)[C@H](CCSC)NC(=O)[C@@H](N)CCC(=O)O (H-EMRLSKFFRDF[NMeI]LQR-OH)	inactive	inactive			
CC[C@H](C)[C@H](NC(=O)[C@H](Cc1ccccc1)N(C)C(=O)[C@H](CC(=O)O)NC(=O)[C@H](CCCNC(=N)N)NC(=O)[C@H](Cc1ccccc1)NC(=O)[C@H](Cc1ccccc1)NC(=O)[C@H](CCCCN)NC(=O)[C@H](CO)NC(=O)[C@H](CC(C)C)NC(=O)[C@H](CCCNC(=N)N)NC(=O)[C@H](CCSC)NC(=O)[C@@H](N)CCC(=O)O)C(=O)N[C@@H](CC(C)C)C(=O)N[C@@H](CCC(N)=O)C(=O)N[C@@H](CCCNC(=N)N)C(=O)O (H-EMRLSKFFRD[NMeF]ILQR-OH)	inactive	> 75%		> 1000	
CC[C@H](C)[C@H](NC(=O)[C@H](Cc1ccccc1)NC(=O)[C@H](CC(=O)O)NC(=O)[C@H](CCCNC(=N)N)N(C)C(=O)[C@H](Cc1ccccc1)NC(=O)[C@H](Cc1ccccc1)NC(=O)[C@H](CCCCN)NC(=O)[C@H](CO)NC(=O)[C@H](CC(C)C)NC(=O)[C@H](CCCNC(=N)N)NC(=O)[C@H](CCSC)NC(=O)[C@@H](N)CCC(=O)O)C(=O)N[C@@H](CC(C)C)C(=O)N[C@@H](CCC(N)=O)C(=O)N[C@@H](CCCNC(=N)N)C(=O)O (H-EMRLSKFF[NMeR]DFILQR-OH)	inactive	inactive			
CC[C@H](C)[C@H](NC(=O)[C@H](CCCNC(=N)N)NC(=O)[C@H](CO)NC(=O)[C@@H](NC(=O)[C@H](CCCNC(=N)N)N(C)C(=O)[C@H](CCSC)NC(=O)[C@@H](N)CCC(=O)O)[C@@H](C)CC)C(=O)N[C@H](C(=O)N[C@@H](CC(C)C)C(=O)N[C@@H](CC(=O)O)C(=O)N[C@@H](Cc1ccccc1)C(=O)N[C@@H](CC(C)C)C(=O)N[C@@H](Cc1ccccc1)C(=O)O)[C@@H](C)CC (H-EM[NMeR]ISRIILDFLF-OH)	inactive	inactive	inactive		Insoluble
CC[C@H](C)[C@H](NC(=O)[C@H](Cc1ccccc1)NC(=O)[C@H](CC(=O)O)NC(=O)[C@H](CCCNC(=N)N)NC(=O)[C@H](Cc1ccccc1)NC(=O)[C@H](Cc1ccccc1)NC(=O)[C@H](CCCCN)NC(=O)[C@H](CO)NC(=O)[C@H](CC(C)C)NC(=O)[C@H](CCCNC(=N)N)N(C)C(=O)[C@H](CCSC)NC(=O)[C@@H](N)CCC(=O)O)C(=O)N[C@@H](CC(C)C)C(=O)N[C@@H](CCC(N)=O)C(=O)N[C@@H](CCCNC(=N)N)C(=O)O (H-EM[NMeR]LSKFFRDFILQR-OH)	inactive	inactive			
CC[C@H](C)[C@H](NC(=O)[C@H](Cc1ccccc1)NC(=O)[C@H](CC(=O)O)NC(=O)[C@H](CCCNC(=N)N)NC(=O)[C@H](Cc1ccccc1)NC(=O)[C@H](Cc1ccccc1)NC(=O)[C@H](CCCCN)NC(=O)[C@H](CO)NC(=O)[C@H](CC(C)C)NC(=O)[C@H](CCCNC(=N)N)NC(=O)[C@H](CCSC)N(C)C(=O)[C@@H](N)CCC(=O)O)C(=O)N[C@@H](CC(C)C)C(=O)N[C@@H](CCC(N)=O)C(=O)N[C@@H](CCCNC(=N)N)C(=O)O (H-E[NMeM]RLSKFFRDFILQR-OH)	inactive	inactive			
CC[C@H](C)[C@H](NC(=O)[C@H](Cc1ccccc1)NC(=O)[C@H](CC(=O)O)NC(=O)[C@H](CCCNC(=N)N)NC(=O)[C@H](Cc1ccccc1)NC(=O)[C@H](Cc1ccccc1)NC(=O)[C@H](CCCCN)NC(=O)[C@H](CO)NC(=O)[C@H](CC(C)C)NC(=O)[C@H](CCCNC(=N)N)NC(=O)[C@H](CCSC)NC(=O)[C@H](CCC(=O)O)NC)C(=O)N[C@@H](CC(C)C)C(=O)N[C@@H](CCC(N)=O)C(=O)N[C@@H](CCCNC(=N)N)C(=O)O (H-[NMeE]MRLSKFFRDFILQR-OH)	inactive	inactive			
H-EMRISRIILDFLF-OH				78	
H-EMRISRIILDFLFLRKK-OH				51	

— ChEMBL document CHEMBL4364271, “Unveiling the Importance of Amide Protons in CSP:ComD Interactions in Streptococcus pneumoniae” (ACS Med Chem Lett, 2019)
